ChEMBL document CHEMBL1127621, “Electron-deficient DNA-intercalating agents as antitumor drugs: aza analogues of the experimental clinical agent N-[2-(dimethylamino)ethyl]acridine-4-carboxamide” (J Med Chem, 1994)
pIC50: −log10 of the molar value. Calls of active or inactive are those of the source. The calls are words filed in the database; no cut-off is given here.

How the values were obtained:
P388 = experiment: Inhibition of P388 leukemia cells growth in culture; format: functional, cell-based; settings: Mus musculus
Outline: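 P388 leukemia cells in exponential growth were exposed to drug for 70 h. IC50 is the micromolar concentration that reduces cell growth to 50% of control values.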

Nucleic Acid = experiment: Inhibitory concentration against ethidium bromide binding to [poly(dA-dT)] [poly(dA-dT)]; format: nucleic-acid assay
Outline: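 Fluorometric ethidium displacement using poly[d(A-T)]. C50 is the micromolar ligand concentration that displaces 50% of previously bound ethidium. For intercalators it is inversely proportional to the ligand–DNA association constant.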

Mus musculus [1] = experiment: Percentage increase in lifespan of P388 tumor-bearing mice compared with tumor-bearing controls at optimal dose of 65 mg/kg/day; NA= Not active; format: functional, organism-based
Outline: (§1)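 Mice were inoculated ip with 10^6 P388 leukemia cells. Drug was given ip on days 1, 5 and 9 in 0.1 mL of 30% v/v EtOH-water, with dose in mg/kg/day. Optimal dose was determined, and ILS is the % lifespan increase over tumor-bearing controls at that dose.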

Mus musculus [2] = experiment: Optimal dose required to inhibit P388 leukemia cells when administered intraperitoneally in mice; format: functional; outline: as §1
Mus musculus [3] = experiment: Percentage increase in lifespan of P388 tumor-bearing mice compared with tumor-bearing controls at optimal dose of 65 mg/kg/day; format: functional
Mus musculus [4] = experiment: Percentage increase in lifespan of P388 tumor-bearing mice compared with tumor-bearing controls at optimal dose of 150 mg/kg/day; NA = Not active; format: functional, organism-based; outline: as §1
Mus musculus [5] = experiment: Percentage increase in lifespan of P388 tumor-bearing mice compared with tumor-bearing controls at optimal dose of 65 mg/kg/day; NA=Not active; format: functional, organism-based; outline: as §1

| Structure (SMILES) | pIC50 (P388) | C50 (Nucleic Acid) | ILS (Mus musculus [1]) | OD (Mus musculus [2]) | ILS at 65 mg/kg/day (Mus musculus [3]) | ILS (Mus musculus [4]) | ILS (Mus musculus [5]) |
| --- | --- | --- | --- | --- | --- | --- | --- |
| CN(C)CCNC(=O)c1cccc2c(O)c3cccc([N+](=O)[O-])c3nc12 | 7.08 | 2.4 µM |  | 45 mg/kg/day | 65% |  |  |
| CN(C)CCNC(=O)c1cccc2cc3ccccc3nc12 | 6.96 | 5 µM |  |  | 91% |  |  |
| CN(C)CCNC(=O)c1cc([N+](=O)[O-])cc2c(O)c3ccccc3nc12 | 6.04 | 4.5 µM | inactive | 45 mg/kg/day |  |  |  |
| C(=N/NC1=NCCN1)/c1cccc2cc3ncccc3nc12 | 5.48 | 5.4 µM | inactive | 45 mg/kg/day |  |  |  |
| CN(C)CCNC(=O)C1=CC=C([N+](=O)[O-])C2C(=O)c3ccccc3N=C12 (stereo unspecified) | 6.26 | 23 µM |  |  |  |  |  |
| CN(C)CCn1c(=O)c2cccc3c(=O)c4ccncc4n(c1=O)c32 | < 4.40 | 10.7 µM |  |  |  |  |  |
| C(=N/NC1=NCCN1)/c1cccc2cc3cnccc3nc12 | 4.91 | 6.6 µM |  |  |  |  |  |
| CN(C)CCNC(=O)c1ccc([N+](=O)[O-])c2c(O)c3cccnc3nc12 | 7.74 | 10.4 µM |  | 65 mg/kg/day | 31% |  |  |
| CN(C)CCNC(=O)c1cccc2c(O)c3ccc([N+](=O)[O-])cc3nc12 | 5.92 | 4.1 µM | inactive | 65 mg/kg/day |  |  |  |
| C[N+](C)(C)CC(=O)N/N=C\c1cccc2c(O)c3cccnc3nc12 | < 4.40 | 7.3 µM |  |  |  |  |  |
| CN(C)CCNC(=O)c1cccc2cc3ccncc3nc12 | 5.08 | 4.6 µM |  |  |  |  |  |
| C(=N/NC1=NCCN1)/c1cccc2cc3ccncc3nc12 | 4.60 | 5.9 µM |  |  |  |  |  |
| CN(C)CCNC(=O)c1cccc2cc3ncccc3nc12 | 5.36 | 11.1 µM |  |  | 48% |  |  |

Now from value to compound, other results behind:

| pIC50 (P388) | C50 (Nucleic Acid) | Structure (SMILES) | ILS (Mus musculus [1]) | OD (Mus musculus [2]) | ILS at 65 mg/kg/day (Mus musculus [3]) | ILS (Mus musculus [4]) | ILS (Mus musculus [5]) |
| --- | --- | --- | --- | --- | --- | --- | --- |
| 6.82 | 2.1 µM | CN(C)CCNC(=O)c1ccc([N+](=O)[O-])c2cc3cccnc3nc12 | inactive | 20 mg/kg/day |  |  |  |
| 4.66 | 4 µM | Oc1c2cccnc2nc2c(/C=N\NC3=NCCN3)cccc12 |  |  |  |  |  |
| 5.89 | 11 µM | CN(C)CCNC(=O)c1cc([N+](=O)[O-])cc2c(O)c3cccnc3nc12 |  |  |  |  |  |
| 7.07 | 3.1 µM | CN(C)CCNC(=O)c1ccc([N+](=O)[O-])c2cc3ncccc3nc12 | inactive | 45 mg/kg/day |  |  |  |
| 5.46 | 5.9 µM | CN(C)CCNC(=O)c1cccc2c(O)c3cc([N+](=O)[O-])ccc3nc12 |  |  |  |  |  |
| 5.26 | 27.7 µM | CN(C)CCNC(=O)c1cccc2c(O)c3cccnc3nc12 |  |  |  | inactive |  |
| 6.31 | 7.6 µM | CN(C)CCNC(=O)c1cccc2cc3cccnc3nc12 |  |  |  |  | inactive |
| < 4.40 | 18.5 µM | CN(C)CCNC(=O)c1cccc2c(O)c3ccncc3nc12 |  |  |  |  |  |
| 4.92 | 5 µM | C(=N/NC1=NCCN1)/c1cccc2cc3cccnc3nc12 |  |  |  |  |  |
| 6.00 | 6.2 µM | CN(C)CCNC(=O)c1ccc([N+](=O)[O-])c2c(O)c3cnccc3nc12 |  |  |  |  |  |
| 5.77 | 15 µM | CN(C)CCNC(=O)c1cccc2c(=O)c3ccccc3[nH]c12 |  |  |  | inactive |  |
| < 4.40 | 9.6 µM | Oc1c2cccc(/C=N\NC3=NCCN3)c2nc2cccnc12 |  |  |  |  |  |
| < 4.40 |  | CN(C)CCNC(=O)c1cccc2c(O)c3cnccc3nc12 |  |  |  |  |  |
| 5.30 | 4.4 µM | CN(C)CCNC(=O)c1ccc([N+](=O)[O-])c2cc3cnccc3nc12 |  |  |  |  |  |
| 5.78 | 11.1 µM | C[N+](C)(C)CC(=O)N/N=C\c1cccc2cc3cccnc3nc12 | inactive | 65 mg/kg/day |  |  |  |
